# Screening data as filed in PubChem.
# Shown are actives, neighbours in structure and some others; about 2.4% of the full set was active somewhere.
# STAT1 inh – STAT1 signaling inhibition; NIH 3T3 STAT1-luciferase reporter, IFN-gamma, luminescence; inhibition, % at 5.5 µM; 0.35% of 200,000 active; AID 920;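 active = inhibition above a set limit, the mean inhibition across all tested compounds plus 3 SD, cut at about 34% in these data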;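 also: 0% = IFN-gamma with DMSO and 100% = IFN-gamma with 300 µM nifuroxazide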
# b-catenin transl – modulators of beta-catenin nuclear translocation; HeLa beta-catenin nuclear translocation, immunofluorescence imaging; nuclear translocation activity, % at 5 µM; 0.3% of 190,000 active;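 active = nuclear translocation activity above 50% at 5 µM, with a well cell count of 50 or more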;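 also: per-cell ratio of nuclear to cytoplasmic median beta-catenin stain intensity; plate controls were DMSO negative control for no effect and GSK-3 inhibitor IX positive control for full effect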
#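 Test system: HeLa cells, endogenous beta-catenin; Compound: single 5 µM dose plus 0.02–20 µM confirmation series; Times: compound exposure 24 h at 37°C; Signal: fluorescence imaging of beta-catenin antibody stain plus DAPI; Read-out: % activation, nuclear-to-cytoplasmic median beta-catenin signal ratio per cell.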
# MT stabilizer – microtubule stabilization, imaging screen; HeLa tubulin immunostaining HCS, 24 h; share of cells brighter than vehicle mean+2SD; % tubulin-high responders, % at 10 µM; 0.83% of 200,000 active;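 active = plate Z-score above 3 for both tubulin-high and condensed-nucleus cell shares, with cell loss under 80%, at 10 µM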;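 also: anti alpha tubulin signal scored within the nucleus-defined area of each cell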
# STAT3 act-1 – STAT3 signaling activation. U3A cells, IL-6 STAT3-luciferase reporter, luminescence; 100% = signal with IL-6 EC80 alone. activation (% of control), % at 5.6 µM. 0.91% of 190,000 active;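 active = activation above the screen-wide mean of compound activation plus 3 SD, cut at about 130% in these data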;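 also: 0% = background luminescence of wells with medium and substrate only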
#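 Test system: STAT3-luciferase reporter U3A cells; Detection: reporter luminescence signal; Times: 1 h compound pre-exposure, 6 h IL-6 stimulation, 37 °C; Benchmarks: IL-6-only high control; Also added: IL-6 stimulus at 33 ng/mL final.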
# STAT3 inh – reduces IL-6 driven STAT3 reporter signal; U3A cells, IL-6 STAT3-luciferase reporter, luminescence; host cell line lacks STAT1; inhibition, % at 5.5 µM; 0.89% of 190,000 active; AID 862;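 active = inhibition above the mean inhibition across all screened compounds plus 3 SD, cut at about 44% in these data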;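 also: 0% = DMSO only wells and 100% = 100 µM nifuroxazide control wells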
# STAT3 act-2 – STAT3 activation, confirmation assay | potentiation (% of control), % at 5.7 µM | U3A STAT3-luciferase reporter, IL-6 potentiation, luminescence; U3A cells lack STAT1; 100 means same as IL-6 alone | shares compounds with STAT3 act-1 | 64% of 1,200 active;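 active = percent activation of the STAT3 luciferase reporter above a set limit taken from the earlier primary screen, cut at about 130% in these data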;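 also: 0% = background signal of medium plus substrate and 100% = median of IL-6 with DMSO wells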
# NFkB act STAT3ct – NF-kappaB activation in STAT3 activator counter-screen. shares compounds with STAT3 act-1. human cells, NF-kappaB reporter activation. activation (% of control), % at 5.7 µM. 11% of 1,200 active; in the data active = activation above about 120%;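 also: reporter induced by TNF-alpha stimulation; 100% = median of stimulated DMSO wells and 0% = no signal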
# STAT1 act – STAT1 activation in STAT3 activator counter-screen | shares compounds with STAT3 act-1 | NIH 3T3 STAT1-luciferase reporter, IFN-gamma, luminescence | activation (% of control), % at 5.7 µM | 13% of 1,200 active;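 active = activation above the solvent-only control well mean plus 3 SD, set per screening run, cut at about 120% in these data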;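 also: 100% = IFN-gamma with DMSO median signal so 100% means no change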
# An asterisk follows results filed as active; . = no result shown.
SMILES,STAT1 inh,b-catenin transl,MT stabilizer,STAT3 act-1,STAT3 inh,STAT3 act-2,NFkB act STAT3ct,STAT1 act
CC(C)NC(=O)CNc1ccc(C(F)(F)F)cc1[N+](=O)[O-],-7,-3,3,103,-2,.,.,.
CCOc1ccc(S(=O)(=O)NCc2ccc(C)cc2)c2cccnc12,5,1,3,104,-1,.,.,.
COc1ccccc1C(=O)O/N=C(\N)c1ccccn1,.,0,.,.,.,.,.,.
COc1cc([C@@H]2c3cc4c(cc3[C@H](O)[C@H]3COC(=O)[C@H]23)OCO4)cc(OC)c1OC,-14,.,.,152*,-57,118,164*,108
Cc1[nH]n(-c2ccccc2)c(=O)c1N=Nc1ccccc1O,-5,1,.,168*,-77,171*,109,123*
COc1ccc(-c2ocnc2C(=O)NCc2nn(-c3ccccc3)nc2C)cc1,.,-2,.,.,.,.,.,.
COc1ccccc1/C=N/NC(=O)C1=NNC(c2ccccc2)(c2ccccc2)C1,10,-2,2,149*,-52,120,101,93
Cc1ccc(C(C)C)c(OCC(=O)Nc2ccc(Cl)cn2)c1,26,0,2,104,-5,.,.,.
CCc1cc(CN2CCOCC2)c(NC(=O)c2ccccc2)s1,-5,-2,2,139*,-46,143*,107,110
CCOP(=O)(OCC)C(NC(=O)Nc1ccc(Cl)cc1)C(=O)N(CC)CC (stereo unspecified),3,2,4,97,6,.,.,.
COc1cc(NC(=O)c2cc(C(C)C)on2)c(OC)cc1Cl,0,-2,2,168*,-69,152*,97,104
Cc1ccc(-n2nc(C)cc2NC(=O)c2ccc(C)s2)cc1,0,.,1,136*,-37,114,102,97
Cc1ccc2cccnc2c1NC(=S)NC(=O)c1ccccc1,13,0,1,153*,-58,152*,99,92
COc1ccc(CCNC(=O)CSc2ccc(Br)cc2)cc1OC,4,0,2,101,4,.,.,.
COc1cc(C)ccc1OCCCOc1ccccc1Br,-31,-1,3,98,10,.,.,.
Cc1ccc(C)c(C(=O)O/N=C(\N)c2ccc(Br)cc2)c1,8,.,2,155*,-61,150*,108,102
O=C(NCCOc1ccccc1)c1ccccc1NC(=O)C1CCCO1 (stereo unspecified),-9,-3,2,140*,-40,138*,120,131*
CC1=C(C)C(C)=C(C#N)C(=C(C#N)C#N)N1,.,0,.,.,.,.,.,.
CCN1CCCc2cc(CN(CCN3CCOCC3)C(=S)Nc3cccc(Cl)c3)ccc21,0,-3,4,107,1,.,.,.
COC(=O)c1sccc1NC(=O)c1ccc(C)s1,-3,-5,4,158*,-64,128,96,98
Cc1nn(-c2ccccc2)c2c1C(c1cccs1)C(C#N)=C(N)O2 (stereo unspecified),15,.,1,148*,-49,129,102,95
COc1cccc2cc3c(=O)n(-c4ccccc4)nc-3oc12,3,.,3,141*,-45,110,98,98
Cn1c(O)c(N=NC(=O)c2cc(-c3cccs3)nc3ccccc23)c2ccccc21,0,-5,2,100,1,.,.,.
Cc1ccc(S(=O)(=O)N2CCCC(C(=O)NCCC(C)C)C2)cc1 (stereo unspecified),2,1,4,98,4,.,.,.
COc1cc(OC)cc(C(=O)NNC(=O)c2ccccn2)c1,-6,-5,2,108,-6,.,.,.
SMILES,STAT1 inh,b-catenin transl,MT stabilizer,STAT3 act-1,STAT3 inh,STAT3 act-2,NFkB act STAT3ct,STAT1 act
CCC(C)NC(=O)C(NS(=O)(=O)c1cccc2nsnc12)c1ccccc1 (stereo unspecified),1,0,4,139*,-39,96,115,117
COc1ccc(OC)c(Nc2nc(-c3cccs3)cs2)c1,-11,0,4,147*,-53,121,112,103
COc1cc(C(=O)N/N=C/C2CC=CCC2)cc(OC)c1OC (stereo unspecified),-11,-1,4,144*,-60,99,103,97
Cc1ccccc1-c1nc2ccccc2c(=O)n1/N=C/c1ccccc1[N+](=O)[O-],-1,3,4,103,1,.,.,.
COc1ccc(OC)c(Nc2nc3nonc3nc2N2CCCC(C)C2)c1 (stereo unspecified),6,4,2,101,-1,.,.,.
COC(=O)/C(=C/Nc1cccc2ccccc12)[N+](=O)[O-],11,.,4,173*,-77,135*,108,99
CSc1nnc2c3ccccc3c3ccccc3c2n1,13,.,3,162*,-78,147*,103,95
COCc1ccc(CN2CCc3c([nH]c4ccccc34)C2C(C)(C)C)o1 (stereo unspecified),17,-2,2,140*,-44,141*,105,93
COc1ccc(C)cc1N(C(=O)COc1ccccc1)c1nc2ccccc2s1,10,-1,4,137*,-43,145*,101,101
O=C1Nc2ccc(Br)cc2C12NNc1ccccc1O2 (stereo unspecified),0,4,5,141*,-47,122,98,96
COC(=O)c1[nH]c2cc(C)ccc2c1NC(=O)CN1CCCc2ccccc21,-7,-3,3,156*,-55,143*,113,137*
O=C(O)CCCC(=O)Nc1ccc(OCc2nc3ccccc3s2)cc1,-17,1,4,136*,-36,126,104,119
COc1cc(NC(=O)C2CCCC2)c(OC)cc1Cl,3,-2,2,84,24,.,.,.
Cc1ccccc1-c1nc2ccccc2[nH]1,-31,.,3,102,-1,.,.,.
O=[N+]([O-])c1ccccc1C1Nc2cccc3cccc(c23)N1,11,0,2,138*,-33,122,122*,99
CC1(C)CC2CC(C)(CN2C(=O)c2ccc([N+](=O)[O-])cc2[N+](=O)[O-])C1 (stereo unspecified),4,-2,2,95,11,.,.,.
Cc1ccccc1S(=O)(=O)Nc1nc2ccccc2nc1N1CCc2ccccc2C1,0,-2,7,136*,-38,135*,119,114
Cn1cnc([N+](=O)[O-])c1Oc1ccc2ccccc2c1,0,2,2,139*,-50,133*,114,120
O=S(=O)(/C(=C/c1ccc(C(F)(F)F)cc1)c1nc2ccccc2[nH]1)c1ccccc1,31,38,54,100,-3,.,.,.
